Columns and labels:
[1] = test system: Human immunodeficiency virus 1; experiment: Antiviral activity against HIV1 3B in MT4 cells assessed as inhibition of virus-induced cytopathic effect by MTT assay; assay type: functional, organism-based; conditions: Human immunodeficiency virus 1, 3B
How it was run: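 Human lymphocyte MT-4 cultures were infected with HIV-1, and protection from virus-induced cytopathic effect was read by MTT.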

[2] = Cytotoxicity against human MT4 cells by MTT assay; assay type: cell-based
How it was run: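 Human lymphocyte MT-4 cultures were read by MTT in the MT-4/MTT format.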

[3] = biological target: T1, Human immunodeficiency virus type 1 integrase (Human immunodeficiency virus 1, UniProt Q7ZJM1); experiment: Inhibition of HIV1 integrase DNA strand transfer activity
[4] = biological target: T1, Human immunodeficiency virus type 1 integrase; experiment: Inhibition of HIV1 integrase by overall integration assay
[5] = biological target: T1, Human immunodeficiency virus type 1 integrase; experiment: Inhibition of HIV1 integrase 3'-processing activity

T1 sequence (Q7ZJM1 whole entry): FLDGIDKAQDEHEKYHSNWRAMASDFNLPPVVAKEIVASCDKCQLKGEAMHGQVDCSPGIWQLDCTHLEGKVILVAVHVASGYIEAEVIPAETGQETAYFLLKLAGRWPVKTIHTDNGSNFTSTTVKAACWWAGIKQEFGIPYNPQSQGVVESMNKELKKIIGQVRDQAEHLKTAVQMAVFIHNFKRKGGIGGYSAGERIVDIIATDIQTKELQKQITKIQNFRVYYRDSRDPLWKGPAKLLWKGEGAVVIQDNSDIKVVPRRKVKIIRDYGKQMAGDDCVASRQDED

SMILES | IC50 [3] [µM] | IC50 [4] [µM] | IC50 [5] [µM] | EC50 [1] [µM] | CC50 [2] [µM]
COc1cc2c(cc1Cc1cccc(Cl)c1F)c(=O)c(C(=O)O)cn2[C@H](CO)C(C)C | – | – | – | 0.00037 | 1.15
O=C(O)c1cn(CCO)c2ccc(Cc3cccc(Cl)c3F)cc2c1=O | – | – | – | – | > 15
O=C(O)c1cn(CCO)c2ccc(/C=C/c3ccccc3)cc2c1=O | > 100 | 71.9 | – | > 22.6 | 22.6
O=C(Nc1ccccc1)c1ccc2c(c1)c(=O)c(C(=O)O)cn2CCO | > 100 | > 100 | – | > 224 | 224
CCn1cc(C(=O)O)c(=O)c2c1C(=O)C=C(Nc1cccc(Cl)c1F)C2=O | > 100 | 9.7 | > 100 | > 2.4 | 2.4
CCn1cc(C(=O)O)c(=O)c2c1C(=O)C=C(Nc1ccc(F)c(Cl)c1)C2=O | 2.1 | 1 | – | > 2.2 | 2.2
CCn1cc(C(=O)O)c(=O)c2c1C(=O)C=C(Sc1ccccc1)C2=O | 1.6 | 4.6 | – | > 30 | 30
O=C(Nc1ccc2c(c1)c(=O)c(C(=O)O)cn2CCO)c1ccccc1 | > 100 | > 100 | – | > 220 | 220
CCn1cc(C(=O)O)c(=O)c2c1C(=O)C=CC2=O | 58.7 | 43.7 | – | > 42.8 | 42.8

More lines, main results first:

IC50 [3] [µM] | IC50 [4] [µM] | IC50 [5] [µM] | SMILES | EC50 [1] [µM] | CC50 [2] [µM]
> 100 | > 100 | – | O=C(O)c1cn(CCO)c2ccc(-c3ccccc3)cc2c1=O | > 44.9 | 44.9
0.2 | 0.07 | – | O=C(O)c1cn(CCO)c2ccc(Cc3ccc(Cl)cc3Cl)cc2c1=O | > 5.3 | 5.3
1.3 | 0.9 | – | O=C(O)c1cn(CCCO)c2ccc(Cc3ccc(Cl)cc3Cl)cc2c1=O | > 3.6 | 3.6
> 100 | 86.9 | > 100 | O=C(O)c1cn(CCO)c2ccc(Oc3ccc(F)c(Cl)c3)cc2c1=O | > 9.9 | 9.9
> 100 | 73.9 | > 100 | O=C(c1ccc2c(c1)c(=O)c(C(=O)O)cn2CCCO)c1ccc(Cl)cc1Cl | > 17.5 | 17.5
> 100 | 54.9 | > 100 | O=C(c1ccc2c(c1)c(=O)c(C(=O)O)cn2CCCCO)c1ccc(Cl)cc1Cl | > 17 | 17
24.1 | 10.8 | – | CN(C)CCn1cc(C(=O)O)c(=O)c2cc(Cc3ccc(Cl)cc3Cl)ccc21 | > 5.2 | 5.2
> 100 | 18.7 | > 100 | O=C(c1ccc2c(c1)c(=O)c(C(=O)O)cn2CCO)c1ccc(Cl)cc1Cl | > 21.1 | 21.1
> 100 | > 100 | – | O=C(O)c1cn(CCO)c2ccc(Nc3cccc(Cl)c3F)cc2c1=O | > 27.4 | 27.4
> 100 | 38 | > 100 | CCn1cc(C(=O)O)c(=O)c2cc(Nc3cccc(Cl)c3F)ccc21 | > 9.8 | 9.8
18.5 | 4.8 | – | O=C(O)c1cn(CCO)c2ccc(Sc3ccccc3)cc2c1=O | > 22.7 | 22.7
0.6 | 0.05 | 16.6 | O=C(O)c1cn(CCCCO)c2ccc(Cc3ccc(Cl)cc3Cl)cc2c1=O | > 4.2 | 4.2
> 100 | 77.6 | > 100 | O=C(O)c1cn(CCO)c2ccc(-c3ccncc3)cc2c1=O | > 138 | 138
16.5 | 5.6 | – | COCCn1cc(C(=O)O)c(=O)c2cc(Cc3ccc(Cl)cc3Cl)ccc21 | > 4.2 | 4.2

— ChEMBL document CHEMBL1156566, “Investigations on the 4-quinolone-3-carboxylic acid motif. 1. Synthesis and structure-activity relationship of a class of human immunodeficiency virus type 1 integrase inhibitors” (J Med Chem, 2008)
